Legend:
Assay type in all cases: functional
Ovis aries [1] = assay: Activity against adult gastrointestinal helminths of experimentally infected sheep on oral administration of Trichostrongylus axei at 3.0 mg/kg.
How it was run: (§1)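 Sheep were given the compound orally, each at one dose, with concurrent experimental infections of six adult gastrointestinal nematode species. Efficacy against adult worms was recorded as a categorical score for each species.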

Ovis aries [2] = assay: Activity against adult gastrointestinal helminths of experimentally infected sheep on oral administration of Trichostrongylus colubriformis at 3.0 mg/kg.
How it was run: (§2)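 Sheep were given the compound orally, each at one dose, with experimental infections of six gastrointestinal nematode species. The Haemonchus contortus and Trichostrongylus colubriformis strains were benzimidazole-resistant. Efficacy against adult worms was recorded as a categorical score.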

Ovis aries [3] = assay: Activity against adult gastrointestinal helminths of experimentally infected sheep on oral administration of Ostertagia circumcincta at 3.0 mg/kg; 75-90; how it was run: as §1
Ovis aries [4] = assay: Activity against adult gastrointestinal helminths of experimentally infected sheep on oral administration of Oesophagostomum columbianum at 3.0 mg/kg.; how it was run: as §1
Ovis aries [5] = assay: Activity against adult gastrointestinal helminths of experimentally infected sheep on oral administration of Cooperia species at 3.0 mg/kg; 50-74; how it was run: as §1
Ovis aries [6] = assay: Activity against adult gastrointestinal helminths of experimentally infected sheep on oral administration of Haemonchus contortus at 3.0 mg/kg; 50-74; how it was run: as §2
Ovis aries [7] = assay: Activity against adult gastrointestinal helminths of experimentally infected sheep on oral administration of Oesophagostomum columbianum at 0.1 mg/kg.; how it was run: as §1
Ovis aries [8] = assay: Activity against adult gastrointestinal helminths of experimentally infected sheep on oral administration of Haemonchus contortus at 0.1 mg/kg.; how it was run: as §2
Ovis aries [9] = assay: Activity against adult gastrointestinal helminths of experimentally infected sheep on oral administration of Trichostrongylus colubriformis at 0.1 mg/kg.; how it was run: as §2
Ovis aries [10] = assay: Activity against adult gastrointestinal helminths of experimentally infected sheep on oral administration of Trichostrongylus axei at 0.1 mg/kg.; how it was run: as §1
Ovis aries [11] = assay: Activity against adult gastrointestinal helminths of experimentally infected sheep on oral administration of Cooperia species at 0.1 mg/kg.; how it was run: as §1
Ovis aries [12] = assay: Activity against adult gastrointestinal helminths of experimentally infected sheep on oral administration of Ostertagia circumcincta at 0.1 mg/kg.; how it was run: as §1
Ovis aries [13] = assay: Activity against adult gastrointestinal helminths of experimentally infected sheep on oral administration of Oesophagostomum columbianum at 0.15 mg/kg.; how it was run: as §1
Ovis aries [14] = assay: Activity against adult gastrointestinal helminths of experimentally infected sheep on oral administration of Trichostrongylus axei at 0.15 mg/kg.; how it was run: as §1
Ovis aries [15] = assay: Activity against adult gastrointestinal helminths of experimentally infected sheep on oral administration of Cooperia species at 0.15 mg/kg.; how it was run: as §1
Ovis aries [16] = assay: Activity against adult gastrointestinal helminths of experimentally infected sheep on oral administration of Ostertagia circumcincta at 0.15 mg/kg; 75-90; how it was run: as §1
Ovis aries [17] = assay: Activity against adult gastrointestinal helminths of experimentally infected sheep on oral administration of Haemonchus contortus at 0.15 mg/kg 75-90; how it was run: as §2
Ovis aries [18] = assay: Activity against adult gastrointestinal helminths of experimentally infected sheep on oral administration of Trichostrongylus colubriformis at 0.15 mg/kg.; how it was run: as §2
Ovis aries [19] = assay: Activity against adult gastrointestinal helminths of experimentally infected sheep on oral administration of Haemonchus contortus at 0.3 mg/kg.; how it was run: as §2
Ovis aries [20] = assay: Activity against adult gastrointestinal helminths of experimentally infected sheep on oral administration of Trichostrongylus axei at 0.3 mg/kg.; how it was run: as §1
Ovis aries [21] = assay: Activity against adult gastrointestinal helminths of experimentally infected sheep on oral administration of Cooperia species at 0.3 mg/kg; 75-90; how it was run: as §1
Ovis aries [22] = assay: Activity against adult gastrointestinal helminths of experimentally infected sheep on oral administration of Ostertagia circumcincta at 0.3 mg/kg.; how it was run: as §1
Ovis aries [23] = assay: Activity against adult gastrointestinal helminths of experimentally infected sheep on oral administration of Oesophagostomum columbianum at 0.3 mg/kg.; how it was run: as §1
Ovis aries [24] = assay: Activity against adult gastrointestinal helminths of experimentally infected sheep on oral administration of Trichostrongylus colubriformis at 0.3 mg/kg.; how it was run: as §2
Ovis aries [25] = assay: Activity against adult gastrointestinal helminths of experimentally infected sheep on oral administration of Cooperia species at 0.3 mg/kg.; how it was run: as §1
Ovis aries [26] = assay: Activity against adult gastrointestinal helminths of experimentally infected sheep on oral administration of Ostertagia circumcincta at 0.3 mg/kg; 75-90; how it was run: as §1
Ovis aries [27] = assay: Activity against adult gastrointestinal helminths of experimentally infected sheep on oral administration of Trichostrongylus colubriformis at 0.3 mg/kg; 50-74; how it was run: as §2
Ovis aries [28] = assay: Activity against adult gastrointestinal helminths of experimentally infected sheep on oral administration of Haemonchus contortus at 0.1 mg/kg; 75-90; how it was run: as §2
Ovis aries [29] = assay: Activity against adult gastrointestinal helminths of experimentally infected sheep on oral administration of Cooperia species at 0.1 mg/kg; 75-90; how it was run: as §1
Ovis aries [30] = assay: Activity against adult gastrointestinal helminths of experimentally infected sheep on oral administration of Ostertagia circumcincta at 0.1 mg/kg; 75-90; how it was run: as §1
Ovis aries [31] = assay: Activity against adult gastrointestinal helminths of experimentally infected sheep on oral administration of Trichostrongylus axei at 0.2 mg/kg.; how it was run: as §1
Ovis aries [32] = assay: Activity against adult gastrointestinal helminths of experimentally infected sheep on oral administration of Oesophagostomum columbianum at 0.2 mg/kg.; how it was run: as §1
Ovis aries [33] = assay: Activity against adult gastrointestinal helminths of experimentally infected sheep on oral administration of Haemonchus contortus at 0.2 mg/kg.; how it was run: as §2
Ovis aries [34] = assay: Activity against adult gastrointestinal helminths of experimentally infected sheep on oral administration of Cooperia species at 0.2 mg/kg.; how it was run: as §1
Ovis aries [35] = assay: Activity against adult gastrointestinal helminths of experimentally infected sheep on oral administration of Trichostrongylus colubriformis at 0.2 mg/kg.; how it was run: as §2
Ovis aries [36] = assay: Activity against adult gastrointestinal helminths of experimentally infected sheep on oral administration of Ostertagia circumcincta at 0.2 mg/kg.; how it was run: as §1
Ovis aries [37] = assay: Activity against adult gastrointestinal helminths of experimentally infected sheep on oral administration of Oesophagostomum columbianum at 0.05 mg/kg.
Ovis aries [38] = assay: Activity against adult gastrointestinal helminths of experimentally infected sheep on oral administration of Trichostrongylus colubriformis at 0.05 mg/kg.
How it was run: (§3)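 Sheep were experimentally infected with benzimidazole-resistant isolates of this species among six gastrointestinal helminths and dosed orally. Efficacy against the adult worms was scored per species.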

Ovis aries [39] = assay: Activity against adult gastrointestinal helminths of experimentally infected sheep on oral administration of Haemonchus contortus at 0.05 mg/kg.; how it was run: as §3
Ovis aries [40] = assay: Activity against adult gastrointestinal helminths of experimentally infected sheep on oral administration of Ostertagia circumcincta at 0.05 mg/kg.
Ovis aries [41] = assay: Activity against adult gastrointestinal helminths of experimentally infected sheep on oral administration of Trichostrongylus axei at 0.05 mg/kg.
Ovis aries [42] = assay: Activity against adult gastrointestinal helminths of experimentally infected sheep on oral administration of Cooperia species at 0.05 mg/kg.
Ovis aries [43] = assay: Activity against adult gastrointestinal helminths of experimentally infected sheep on oral administration of Trichostrongylus axei at 0.2 mg/kg; 50-74; how it was run: as §1

For `CC1=C[C@H]2C(=O)O[C@H]3C[C@@H](C/C=C(\C)[C@@H](O)[C@@H](C)/C=C/C=C4\CO[C@H]([C@@H]1O)[C@@]42O)O[C@@]1(CC[C@H](C)[C@@H](C(C)C)O1)C3`, the Efficacy (Ovis aries [1]) was >90%, the Efficacy (Ovis aries [2]) was >90% and the Efficacy (Ovis aries [3]) was 75%. The Efficacy (Ovis aries [4]) was >90%, the Efficacy (Ovis aries [5]) was 50% and the Efficacy (Ovis aries [6]) was 50%.
With `CC[C@H](C)[C@H]1O[C@]2(CC(O)[C@@H]1C)C[C@@H]1C[C@@H](C/C=C(\C)[C@@H](OC3CC(OC)C(OC4CC(OC)C(O)C(C)O4)C(C)O3)[C@@H](C)/C=C/C=C3\CO[C@@H]4[C@H](OC)C(C)=C[C@@H](C(=O)O1)[C@]34O)O2` (stereo not given in full) [AVERMECTIN A2] the Efficacy (Ovis aries [7]) was >90%, the Efficacy (Ovis aries [8]) was >90% and the Efficacy (Ovis aries [9]) was >90%. The Efficacy (Ovis aries [10]) was >90%, the Efficacy (Ovis aries [11]) was <50% and the Efficacy (Ovis aries [12]) was >90%.
With `COC1CC(O[C@@H]2/C(C)=C/C[C@@H]3C[C@@H](C[C@]4(C=C[C@H](C)[C@@H](C(C)C)O4)O3)OC(=O)[C@@H]3C=C(C)[C@@H](O)[C@H]4OC/C(=C\C=C\[C@@H]2C)[C@]43O)OC(C)C1O` (stereo not given in full) [AVERMECTIN B1 MONOSACCHARIDE] the Efficacy (Ovis aries [13]) was <50%, the Efficacy (Ovis aries [14]) was >90% and the Efficacy (Ovis aries [15]) was >90%. The Efficacy (Ovis aries [16]) was 75%, the Efficacy (Ovis aries [17]) was 75% and the Efficacy (Ovis aries [18]) was >90%.
For `CO[C@H]1C[C@H](O[C@@H]2/C(C)=C/C[C@@H]3C[C@@H](C[C@]4(CC[C@H](C)[C@@H](C(C)C)O4)O3)OC(=O)[C@@H]3C=C(C)[C@@H](O)[C@H]4OC/C(=C\C=C\[C@@H]2C)[C@]43O)O[C@@H](C)[C@@H]1O`, the Efficacy (Ovis aries [19]) was >90%, the Efficacy (Ovis aries [20]) was >90% and the Efficacy (Ovis aries [21]) was 75%. For the same compound, the Efficacy (Ovis aries [22]) was >90%, the Efficacy (Ovis aries [23]) was >90% and the Efficacy (Ovis aries [24]) was >90%.
`CC[C@H](C)[C@H]1O[C@]2(CC[C@@H]1C)C[C@@H]1C[C@@H](C/C=C(\C)[C@@H](O[C@H]3C[C@H](OC)[C@@H](O[C@H]4C[C@H](OC)[C@@H](O)[C@H](C)O4)[C@H](C)O3)[C@@H](C)/C=C/C=C3\CO[C@@H]4[C@H](OC)C(C)=C[C@@H](C(=O)O1)[C@]34O)O2` was tested, and the Efficacy (Ovis aries [19]) was >90%, the Efficacy (Ovis aries [25]) was <50% and the Efficacy (Ovis aries [20]) was <50%. For the same compound, the Efficacy (Ovis aries [26]) was 75%, the Efficacy (Ovis aries [27]) was 50% and the Efficacy (Ovis aries [23]) was >90%.
`CC[C@H](C)[C@H]1O[C@]2(C=C[C@@H]1C)C[C@@H]1C[C@@H](C/C=C(\C)[C@@H](OC3CC(OC)C(OC4CC(OC)C(O)C(C)O4)C(C)O3)[C@@H](C)/C=C/C=C3\CO[C@@H]4[C@H](OC)C(C)=C[C@@H](C(=O)O1)[C@]34O)O2` (stereo not given in full) [AVERMECTIN A1] was tested, and the Efficacy (Ovis aries [7]) was <50%, the Efficacy (Ovis aries [28]) was 75% and the Efficacy (Ovis aries [9]) was <50%. The Efficacy (Ovis aries [29]) was 75%, the Efficacy (Ovis aries [10]) was <50% and the Efficacy (Ovis aries [30]) was 75%.
In the case of `COC1CC(O[C@@H]2/C(C)=C/C[C@@H]3C[C@@H](C[C@]4(CC(O)[C@H](C)[C@@H](C(C)C)O4)O3)OC(=O)[C@@H]3C=C(C)[C@@H](O)[C@H]4OC/C(=C\C=C\[C@@H]2C)[C@]43O)OC(C)C1O` (stereo not given in full) [AVERMECTIN B2 MONOSACCHARIDE], the Efficacy (Ovis aries [31]) is reported as >90%, the Efficacy (Ovis aries [32]) is reported as >90% and the Efficacy (Ovis aries [33]) is reported as 50%. For the same compound, the Efficacy (Ovis aries [34]) was >90%, the Efficacy (Ovis aries [35]) was >90% and the Efficacy (Ovis aries [36]) was 50%.
With `CC[C@H](C)[C@H]1O[C@]2(C=C[C@@H]1C)C[C@@H]1C[C@@H](C/C=C(\C)[C@@H](O[C@H]3C[C@H](OC)[C@@H](O[C@H]4C[C@H](OC)[C@@H](O)[C@H](C)O4)[C@H](C)O3)[C@@H](C)/C=C/C=C3\CO[C@@H]4[C@H](O)C(C)=C[C@@H](C(=O)O1)[C@]34O)O2` [ABAMECTIN COMPONENT B1A] the Efficacy (Ovis aries [37]) was >90%, the Efficacy (Ovis aries [38]) was >90% and the Efficacy (Ovis aries [39]) was >90%. For the same compound, the Efficacy (Ovis aries [40]) was >90%, the Efficacy (Ovis aries [41]) was >90% and the Efficacy (Ovis aries [42]) was >90%.
`COC1CC(OC2C(C)OC(O[C@@H]3/C(C)=C/C[C@@H]4C[C@@H](C[C@]5(CC(O)[C@H](C)[C@@H](C(C)C)O5)O4)OC(=O)[C@@H]4C=C(C)[C@@H](O)[C@H]5OC/C(=C\C=C\[C@@H]3C)[C@]54O)CC2OC)OC(C)C1O` (stereo not given in full) [AVERMECTIN B2] was tested, and the Efficacy (Ovis aries [7]) was >90%, the Efficacy (Ovis aries [8]) was <50% and the Efficacy (Ovis aries [9]) was >90%. The Efficacy (Ovis aries [10]) was >90%, the Efficacy (Ovis aries [11]) was >90% and the Efficacy (Ovis aries [12]) was >90%.
With `CO[C@H]1C[C@H](O[C@H]2[C@H](C)O[C@@H](O[C@@H]3/C(C)=C/C[C@@H]4C[C@@H](C[C@]5(CC[C@H](C)[C@@H](C(C)C)O5)O4)OC(=O)[C@@H]4CC(C)[C@@H](O)[C@H]5OC/C(=C\C=C\[C@@H]3C)[C@]54O)C[C@@H]2OC)O[C@@H](C)[C@@H]1O` (stereo not given in full) the Efficacy (Ovis aries [32]) was >90%, the Efficacy (Ovis aries [33]) was <50% and the Efficacy (Ovis aries [34]) was <50%. For the same compound, the Efficacy (Ovis aries [43]) was 50%, the Efficacy (Ovis aries [35]) was <50% and the Efficacy (Ovis aries [36]) was <50%.

— ChEMBL document CHEMBL1121612, “Ivermectin, a new broad-spectrum antiparasitic agent” (1980)
